Measured values taken from publication PMC8556345 (Cell, 2021).
Where no end group is shown, it is not given here.

Columns and labels:
grpLight in ACx = assay: in vivo dual-color photometry of grpLight and TAMRA-GRP, diffusion in cortex; set-up: species or system mouse; conditions: infusion into distant cortical area
GRP receptor (GRPR) [1] = assay: binding to GRP receptor; conditions: statement in method; no data shown
[2] = TAMRA-GRP imaging in acute brain slices, flow-in delay; set-up: species or system mouse; conditions: 300 nM, bath
Method in brief: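 Non-fluorescent acute brain slices were imaged through a 650/100 nm emission filter. […] Arrival in the bath was defined as the first time point at which fluorescence rose 2 SD above baseline.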

SST cells = assay: EPSC frequency, SST cells, ACx and M1 together; assay type: cell-based, mouse; conditions: GRP bath
Method in brief: (§1)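 Acute coronal slices were incubated in oxygenated Ringer's at 32°C for ~15 min, then held at RT. SST and PVALB cells were identified in Sst-EGFP or Pvalb-EGFP mice. Whole-cell recordings were made at 30-32°C, voltage-clamped at −70 mV, with K⁺-gluconate low-Cl⁻ pipette solution and 10 μM gabazine.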

motor cortex SST cells [3] = assay: whole-cell current-clamp, membrane potential, motor cortex SST cells; assay type: cell-based, mouse; conditions: GRP; bath with NBQX, CPP, gabazine, CGP and TTX; 10 cells
M1 PVALB cells = assay: EPSC frequency, M1 PVALB cells; assay type: cell-based, mouse; conditions: GRP bath, gabazine; n = 10
Method in brief: as §1

ACx SST cells [4] = assay: whole-cell current-clamp, membrane potential, ACx SST cells; assay type: cell-based, mouse; conditions: ACx (and M1), compared to VIP cells
ACx PVALB cells [5] = assay: whole-cell current-clamp, membrane potential, ACx PVALB cells; assay type: cell-based, mouse
ACx VIP cells [6] = assay: whole-cell current-clamp, membrane potential, ACx VIP cells; assay type: cell-based, mouse
GRP receptor (GRPR) [7] = conditions: ref Kroog et al., 1995; cited from earlier work
ACx VIP cells [8] = assay: in vivo fiber photometry of GCaMP in ACx VIP cells, cannula infusion; set-up: species or system mouse; conditions: 2 μl, 300 μM GRP and TAMRA-GRP, 100 nl/min into visual cortex; n = 3 (grpLight1.2) and 8 (GCaMP) mice
Method in brief: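 Decay was corrected by an exponential fit to trace minima (5000-point sliding window). Autofluorescence measured in fluorophore-free implanted mice was subtracted, and GCaMP was normalized to mean mBeRFP fluorescence.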

motor cortex SST cells [9] = assay: IPSC frequency, motor cortex SST cells; assay type: cell-based, mouse; conditions: GRP bath, NBQX and CPP
Method in brief: (§2)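 Whole-cell voltage clamp at −70 mV in acute coronal slices at 30-32°C, with 3-4 MΩ pipettes. The pipette held K⁺-based high-Cl⁻ solution (127.5 mM KCl, pH 7.3), and the bath held NBQX and CPP at 10 μM each.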

motor cortex PVALB cells [10] = assay: whole-cell current-clamp, membrane potential, motor cortex PVALB cells; assay type: cell-based, mouse; conditions: GRP; bath with NBQX, CPP, gabazine, CGP and TTX; 15 cells
M1 SST cells = assay: EPSC frequency, M1 SST cells; assay type: cell-based, mouse; conditions: GRP bath, gabazine; n = 9
Method in brief: as §1

ACx SST cells [11] = assay: IPSC frequency, ACx SST cells; assay type: cell-based, mouse; conditions: GRP bath, NBQX and CPP, TTX-sensitive; n=10
ACx PVALB cells [12] = assay: EPSC frequency, ACx PVALB cells; assay type: cell-based, mouse; conditions: GRP bath, gabazine; n = 10
Method in brief: as §1

[13] = tested on: ACx pyramidal (Pyr) cells; assay: whole-cell current-clamp, membrane potential, ACx pyramidal cells; assay type: cell-based, mouse; conditions: ACx (and M1), compared to VIP cells
L3/4 ACx VIP cells = assay: spike probability of VIP cells upon optogenetic stimulation of thalamic inputs; assay type: cell-based, mouse
Method in brief: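 L3/4 auditory cortex VIP cells, identified by EGFP in Vip-EGFP or Vip-IRES-Cre x H2B-EGFP mice, were recorded whole-cell in current clamp with low-Cl⁻ K⁺-based solution at 30-32°C. Thalamic inputs were stimulated with 1 s bursts of 5 ms light pulses at 20 Hz every 20 s. […] Spontaneous and evoked spikes were counted.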

[14] = tested on: motor cortex (M1) VIP cells; assay: whole-cell current-clamp, membrane potential, motor cortex VIP cells; assay type: cell-based, mouse; conditions: CPP, gabazine
ACx SST cells [15] = assay: EPSC frequency, ACx SST cells; assay type: cell-based, mouse; conditions: GRP bath, gabazine; n = 11
Method in brief: as §1

ACx PVALB cells [16] = assay: IPSC frequency, ACx PVALB cells; assay type: cell-based, mouse; conditions: GRP bath, NBQX and CPP, TTX-sensitive; n=10
[17] = tested on: Sst+ and Pvalb+ cells, motor cortex; assay: immediate early gene; assay type: in vivo, mouse
Method in brief: (§3)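 Brains were frozen 45 min later for Fos and Npas4 FISH. Expression was the cell area covered by label, in manually drawn ROIs across all layers, 2-3 slices per mouse. Right-hemisphere values were normalized to the left-hemisphere mean per cell type.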

motor cortex PVALB cells [18] = assay: IPSC frequency, motor cortex PVALB cells; assay type: cell-based, mouse; conditions: GRP bath, NBQX and CPP
Method in brief: as §2

[19] = tested on: grpLight (GRPR/cpGFP sensor); assay: grpLight GRP sensor characterization; assay type: cell-based, human
ACx Pyr cells = assay: IPSC frequency, ACx Pyr cells; assay type: cell-based, mouse; conditions: GRP bath, NBQX and CPP
Method in brief: as §2

[20] = tested on: auditory cortex VIP cells; assay: GCaMP acute slice Ca2+ imaging, ACx VIP cells; assay type: cell-based, mouse
[21] = tested on: motor cortex pyramidal cells; assay: whole-cell current-clamp, membrane potential, motor cortex pyramidal cells; assay type: cell-based, mouse; conditions: GRP; bath with NBQX, CPP, gabazine, CGP and TTX; 10 cells
[22] = tested on: Vip+ and glutamatergic cells, motor cortex; assay: immediate early gene; assay type: in vivo, mouse
Method in brief: as §3

[23] = 300 nM GRP, male mice, NBQX, CGP
[24] = 1372 responding VIP cells, male auditory cortex, GRP bath

## VSTGAGGGTVLAKMYPRGSHWAVGHLM-NH2 [TAMRA-GRP]
grpLight in ACx
  grpLight fluorescence change in ACx following infusion: long-lasting increases minutes after the start of GRP infusion
GRP receptor (GRPR) [1]
  efficiency as GRPR ligand: very inefficient GRPR ligand
[2]; 3 slices, range
  TAMRA-GRP fluorescence peak latency, range: 156.4 to 162.8 s
  TAMRA-GRP fluorescence response start, range: 79 to 95 s
[2]; mean of 3 slices
  TAMRA-GRP fluorescence peak latency: 160.3 s
  TAMRA-GRP fluorescence response start: 87.4 s

## VSTGAGGGTVLAKMYPRGSHWAVGHLM-NH2 [GRP, gastrin-releasing peptide]
SST cells; SST and PVALB cells
  effect on EPSC frequency: hardly affected
SST cells; gabazine
  SST cells with increased EPSC frequency: 2 out of 20
Motor cortex SST cells [3]
  depolarization, motor cortex SST: 1.39 ± 0.74 mV
M1 PVALB cells
  mean increase in EPSC frequency, M1 PVALB: 0.69 ± 0.80 Hz
ACx SST cells [4]
  GRP-evoked depolarization, SST cells: significantly smaller than in VIP cells
ACx PVALB cells [5]; ACx (and M1), compared to VIP cells
  GRP-evoked depolarization, PVALB cells: significantly smaller than in VIP cells
ACx PVALB cells [5]; Fig. S3D
  PVALB cell depolarization vs control recordings without GRP: No significant difference
ACx VIP cells [6]; 300 nM GRP
  depolarization in female compared to male mice: non-significantly larger depolarization compared to male mice
ACx VIP cells [6]; 300 nM GRP, bath NBQX, CPP, gabazine, CGP and TTX, mean ± SEM, 10 cells (Fig. S3C)
  mean depolarization, female mice: 8.62 ±1.11 mV
ACx VIP cells [6]; 300 nM for 2 min, male mice
  duration of burst-like firing activity: > 1 min
  neurons with long-lasting burst-like firing activity: 3 out of 10
ACx VIP cells [6]; 300 nM for 2 min, male mice, acute slices, 30-32°C
  VIP cells that depolarize upon GRP bath application: 7 out of 10
ACx VIP cells [6]; Fig. 3C, 6-10 cells per group
  dependence of depolarization on concentration: concentration-dependent
GRP receptor (GRPR) [7]
  binding to GRPR: high affinity and selectivity
ACx VIP cells [8]
  onset of functional effect on VIP cell Ca2+ vs grpLight detection: functional effects on these cells in vivo well before photometric detection of changes in grpLight fluorescence
Motor cortex SST cells [9]
  SST cells with increased IPSC frequency, M1: 4 out of 10
Motor cortex SST cells [9]; n = 10
  mean increase in IPSC frequency, M1 SST: 13.28 ± 5.97 Hz
Motor cortex PVALB cells [10]
  depolarization, motor cortex PVALB: 1.78 ± 0.45 mV
M1 SST cells
  mean increase in EPSC frequency, M1 SST: 1.61 ± 0.97 Hz
ACx SST cells [11]
  SST cells with increased IPSC frequency: 60%
ACx PVALB cells [12]
  mean increase in EPSC frequency, ACx PVALB: 1.95 ± 1.43 Hz
[13]
  GRP-evoked depolarization, Pyr cells: significantly smaller than in VIP cells
L3/4 ACx VIP cells; 0 ± 0 Hz before GRP, n = 5 cells
  average spontaneous spike rate prior to stimulation, after GRP: 0.09 ± 0.08 Hz
L3/4 ACx VIP cells; 300 nM GRP bath for 2 min, 14 ± 9% before GRP, 5 ms pulses at 20 Hz, n = 5 cells
  average evoked spike probability after GRP: 52 ± 16%
L3/4 ACx VIP cells; GRP bath
  effect on spontaneous spike rate prior to stimulation onset: without increasing spontaneous spike rate
L3/4 ACx VIP cells; optogenetic stimulation of thalamo-cortical afferents
  effect on evoked spike probability: significantly increased the evoked spike probability
[14]; [23]
  M1 VIP neurons with burst-like activity: 3 out of 10
  VIP cells in M1 that depolarized: 9 out of 10
[14]; GRP, bath with NBQX, CGP and TTX, 6 cells
  depolarization, motor cortex VIP: 9.38 ± 1.28 mV
ACx SST cells [15]
  mean increase in EPSC frequency, ACx SST: 1.86 ± 1.15 Hz
ACx PVALB cells [16]
  PVALB cells with increased IPSC frequency: 40%
[17]; 3 μM GRP into right M1
  Npas4 expression, Sst+ and Pvalb+ cells: but not Sst^+ and Pvalb^+ cells
[17]; 200 nl of 3 μM GRP into right M1
  Fos expression, Sst+ and Pvalb+ cells: without changes in expression
Motor cortex PVALB cells [18]
  PVALB cells with increased IPSC frequency, M1: 3 out of 10
Motor cortex PVALB cells [18]; n = 10
  mean increase in IPSC frequency, M1 PVALB: 4.59 ± 2.00 Hz
[19]
  concentrations detectable by grpLight: nanomolar concentrations
ACx Pyr cells
  Pyr cells with increased IPSC frequency: 1 out of 10
[20]; [24]
  GCaMP peak latency: 156.9 ± 1.5 s
  GCaMP response start: 99.4 ± 0.9 s
[20]; ACx of male and female mice and M1, bath application
  lowest concentration that increased GCaMP fluorescence in most VIP cells: 3 nM
[20]; GRP, with TTX
  cells with Ca2+ oscillations with TTX: 14%
[20]; GRP, without TTX, NBQX, CPP, gabazine, CGP
  VIP cells with phasic (oscillatory) GCaMP fluctuations: 26%
[20]; median (IQR), female auditory cortex, 580 cells in 14 slices, 300 nM GRP, 2 min, 32°C
  GCaMP fluorescence change ΔF/FKCl, female: 11.8 (15.6) % ΔF/FKCl
[20]; start GCaMP vs start TAMRA-GRP
  latency of Ca2+ increases after TAMRA-GRP levels increased: 12 s
[21]
  depolarization, motor cortex pyramidal: 0.56 ± 0.49 mV
[22]; 3 μM GRP into M1, vs control mice
  Npas4 expression in Vip-IRES-Cre;Grpr fl/y mice: significantly smaller
[22]; 3 μM GRP into right M1
  Npas4 expression, Vip+ and glutamatergic cells: significantly increased expression
[22]; 200 nl of 3 μM GRP into right M1, anaesthetized mice, FISH at 45 min
  Fos expression ipsilateral to injection, Vip+ and glutamatergic cells: strong increase in Fos
